Reference: ChEMBL document CHEMBL1122863, “Renin inhibitors. Syntheses of subnanomolar, competitive, transition-state analogue inhibitors containing a novel analogue of statine” (J Med Chem, 1985)
pIC50, pKi: −log10 of the molar value. Residues, ends and D or L forms follow the SMILES beside them.

Key:
Renin [1] = molecular target: T1, Renin (Homo sapiens, UniProt P00797); assay: Inhibition of human kidney renin
T1 sequence (P00797 whole entry): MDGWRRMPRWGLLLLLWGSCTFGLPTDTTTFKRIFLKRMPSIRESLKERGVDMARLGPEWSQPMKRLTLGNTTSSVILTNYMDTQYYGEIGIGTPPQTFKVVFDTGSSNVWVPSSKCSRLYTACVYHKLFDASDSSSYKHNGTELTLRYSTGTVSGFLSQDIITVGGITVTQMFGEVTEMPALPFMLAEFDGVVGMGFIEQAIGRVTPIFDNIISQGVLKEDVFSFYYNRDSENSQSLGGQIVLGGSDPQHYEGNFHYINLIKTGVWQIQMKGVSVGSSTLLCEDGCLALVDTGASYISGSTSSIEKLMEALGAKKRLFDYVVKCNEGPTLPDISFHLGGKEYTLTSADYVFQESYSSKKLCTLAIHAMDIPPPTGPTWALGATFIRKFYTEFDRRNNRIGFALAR
In short: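 Fluorometric assay with a synthetic tetradecapeptide substrate, pH 7.20 citrate/phosphate, 37 °C. Ki obtained by fitting to a competitive inhibition equation, sometimes from data pooled across two independent experiments. Reproducible within ±20%.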

Renin [2] = molecular target: T1, Renin; assay: Inhibition of human plasma renin; assay type: cell-free
In short: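 Renin in reconstituted lyophilized human plasma (high- or low-renin lots), acting on endogenous angiotensinogen. Angiotensin I was measured by radioimmunoassay at pH 7.4 phosphate, 37 °C, with 8-hydroxyquinoline or PMSF as angiotensinase inhibitor. Inhibitor stocks were 1.00×10⁻³ M in methanol or acetic acid. IC50 taken from several concentrations bracketing it.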

Renin (Canis familiaris) = assay: Inhibition of Renin
Rhizopuspepsin = molecular target: T2, Rhizopuspepsin (Rhizopus microsporus var. chinensis, UniProt P06026); assay: Inhibition of rhizopuspepsin
T2 sequence (P06026 whole entry): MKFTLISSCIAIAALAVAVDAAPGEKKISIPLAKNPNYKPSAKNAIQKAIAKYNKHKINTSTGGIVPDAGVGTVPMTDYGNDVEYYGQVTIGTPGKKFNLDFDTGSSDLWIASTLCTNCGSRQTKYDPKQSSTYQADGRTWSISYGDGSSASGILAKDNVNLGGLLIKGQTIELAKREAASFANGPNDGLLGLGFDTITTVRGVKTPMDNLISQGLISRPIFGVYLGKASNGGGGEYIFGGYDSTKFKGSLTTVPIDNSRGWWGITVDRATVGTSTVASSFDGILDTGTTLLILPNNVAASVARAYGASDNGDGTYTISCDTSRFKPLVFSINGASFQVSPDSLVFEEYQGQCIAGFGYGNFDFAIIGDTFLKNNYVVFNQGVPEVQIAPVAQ
In short: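 IC50 came from several inhibitor concentrations and was converted to Ki by the Cha equation, assuming competitive inhibition.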

Mus musculus = species on record: Mus musculus; assay: The compound was tested for inhibition of mouse submaxillary renin.; assay type: functional
In short: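 Mouse submaxillary gland renin was run like the human kidney renin assay: synthetic tetradecapeptide substrate, fluorometric read-out, pH 7.20 citrate/phosphate, 37 °C. Ki came from a competitive inhibition fit.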

Pepsin A = Pepsin A (Sus scrofa, UniProt P00791); assay: The compound was tested for inhibition of porcine pepsin.
Pepsin A, sequence (P00791 whole entry): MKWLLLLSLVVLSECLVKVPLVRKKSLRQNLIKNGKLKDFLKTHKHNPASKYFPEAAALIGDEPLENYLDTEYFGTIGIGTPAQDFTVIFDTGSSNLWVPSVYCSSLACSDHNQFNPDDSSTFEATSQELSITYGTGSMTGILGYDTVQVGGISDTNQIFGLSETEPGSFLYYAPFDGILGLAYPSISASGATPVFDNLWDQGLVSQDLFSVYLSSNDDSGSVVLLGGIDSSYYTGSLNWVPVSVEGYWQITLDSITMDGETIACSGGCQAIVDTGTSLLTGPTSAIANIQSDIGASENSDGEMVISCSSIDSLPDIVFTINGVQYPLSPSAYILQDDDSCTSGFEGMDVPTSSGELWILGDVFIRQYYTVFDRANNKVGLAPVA

Row | pKi (Renin [1]) | pIC50 (Renin [2]) | pIC50 (Renin (Canis familiaris)) | SMILES | pKi (Rhizopuspepsin) | pKi (Mus musculus) | pKi (Pepsin A)
1 | 7.85 | 6.00 | < 6.00 | CC(C)C[C@H](NC(=O)C[C@H](O)[C@H](CC1CCCCC1)NC(=O)[C@H](Cc1c[nH]cn1)NC(=O)COc1ccccc1)C(=O)N[C@@H](Cc1ccccc1)C(N)=O | – | – | –
2 | 6.24 | < 6.00 | < 6.00 | CC(C)C[C@H](NC(=O)C[C@H](O)[C@H](Cc1ccccc1)NC(=O)[C@H](Cc1c[nH]cn1)NC(=O)COc1ccccc1)C(=O)N[C@@H](Cc1ccccc1)C(N)=O | – | – | –
3 | 9.06 | 8.66 | 7.89 | CC(C)C[C@H](NC(=O)C[C@H](O)[C@H](CC1CCCCC1)NC(=O)[C@H](Cc1c[nH]cn1)NC(=O)[C@H](Cc1ccccc1)NC(=O)OC(C)(C)C)C(=O)N[C@@H](Cc1ccccc1)C(N)=O (HELM PEPTIDE1{[CC(C)(C)OC(=O)[*:2]].F.H.[O=C(C[C@H](O)[C@H](CC1CCCCC1)N[*:1])[*:2]].L.F.[am]}$$$$V2.0) | – | – | –
4 | – | – | – | CC(C)CC(=O)N[C@@H](Cc1c[nH]cn1)C(=O)N1CCC[C@H]1C(=O)N[C@@H](Cc1ccccc1)C(=O)N[C@@H](Cc1c[nH]cn1)C(=O)N[C@@H](CC(C)C)[C@@H](O)CC(=O)N[C@@H](CC(C)C)C(=O)N[C@@H](Cc1ccccc1)C(N)=O (HELM PEPTIDE1{[CC(C)CC(=O)[*:2]].H.P.F.H.[CC(C)C[C@H](N[*:1])[C@@H](O)CC(=O)[*:2]].L.F.[am]}$$$$V2.0) | 6.70 | 7.85 | 7.57
5 | – | – | – | CC(C)CC(=O)N[C@@H](Cc1c[nH]cn1)C(=O)N1CCC[C@H]1C(=O)N[C@@H](Cc1ccccc1)C(=O)N[C@@H](Cc1c[nH]cn1)C(=O)N[C@@H](CC1CCCCC1)C(O)CC(=O)N[C@@H](CC(C)C)C(=O)N[C@@H](Cc1ccccc1)C(N)=O (some centres not stated) (HELM PEPTIDE1{[CC(C)CC(=O)[*:2]].H.P.F.H.[O=C(CC(O)[C@H](CC1CCCCC1)N[*:1])[*:2]].L.F.[am]}$$$$V2.0) | 6.64 | 8.68 | 7.55
6 | 8.96 | 8.29 | 7.70 | CC(C)C[C@H](NC(=O)C[C@H](O)[C@H](CC1CCCCC1)NC(=O)[C@H](Cc1c[nH]cn1)NC(=O)[C@H](Cc1ccccc1)NC(=O)OC(C)C)C(=O)N[C@@H](Cc1ccccc1)C(N)=O (HELM PEPTIDE1{[CC(C)OC(=O)[*:2]].F.H.[O=C(C[C@H](O)[C@H](CC1CCCCC1)N[*:1])[*:2]].L.F.[am]}$$$$V2.0) | – | – | –
7 | 9.28 | 9.12 | 8.02 | CCOC(=O)N[C@@H](Cc1ccccc1)C(=O)N[C@@H](Cc1c[nH]cn1)C(=O)N[C@@H](CC1CCCCC1)[C@@H](O)CC(=O)N[C@@H](CC(C)C)C(=O)N[C@@H](Cc1ccccc1)C(N)=O (HELM PEPTIDE1{[CCOC(=O)[*:2]].F.H.[O=C(C[C@H](O)[C@H](CC1CCCCC1)N[*:1])[*:2]].L.F.[am]}$$$$V2.0) | – | – | –
8 | 5.39 | – | – | CC(C)C[C@H](NC(=O)C[C@H](O)[C@H](CC(C)C)NC(=O)[C@H](Cc1c[nH]cn1)NC(=O)COc1ccccc1)C(=O)N[C@@H](Cc1ccccc1)C(N)=O (HELM PEPTIDE1{[O=C(COc1ccccc1)[*:2]].H.[CC(C)C[C@H](N[*:1])[C@@H](O)CC(=O)[*:2]].L.F.[am]}$$$$V2.0) | – | – | –
